Data: ChEMBL document CHEMBL4342478, “Discovery of Potent N-Ethylurea Pyrazole Derivatives as Dual Inhibitors of Trypanosoma brucei and Trypanosoma cruzi” (ACS Med Chem Lett, 2020)
The source made the active and inactive calls. No cut-off for these calls is given here.

Tests used:
Leishmania donovani = assay: AntiLeishmanial activity against amastigote form of Leishmania donovani MHOM/ET/67/L82 after 72 hrs by Alamar blue dye based fluorometric analysis; assay type: functional, organism-based
[1] = test system: Trypanosoma brucei brucei; assay: Antitrypanosomal activity against Trypanosoma brucei brucei BS427 after 48 hrs by resazurin dye based fluorescence assay; assay type: functional, organism-based; conditions: Trypanosoma brucei, BS427, 48 h; read-out: IC50
How it was run: (§1)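 IC50 values are the mean of two independent experiments. The T. b. brucei assay uses free parasites. The T. cruzi assay uses intracellular parasites in H9c2 host cells.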

Trypanosoma cruzi [2] = assay: Antitrypanosomal activity against Trypanosoma cruzi Brazil trypomastigotes expressing firefly luciferase infected in BALB/c mouse assessed as reduction in parasitemia at 50 mg/kg, po via gavage twice daily at 30 mins after administration with 50 mg/kg, ip CYP inhibitor, 1-aminobenzotriazole twice daily and measured after 6 days by bioluminescence assay; assay type: functional, organism-based
How it was run: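 BALB/c mice were infected with trypomastigotes of a transgenic T. cruzi Brazil strain expressing firefly luciferase. Treatment was by oral gavage twice daily: vehicle (PBS with 2% methylcellulose and 0.5% Tween 80), or 50 mg/kg test article given 30 min after ip 1-aminobenzotriazole 50 mg/kg. Benznidazole 30 mg/kg was given by oral gavage once daily. Parasite load was measured by bioluminescence imaging at treatment day 0 (3 days post infection) and day 6.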

Trypanosoma cruzi [3] = assay: Antitrypanosomal activity against Trypanosoma cruzi Tulahuen C2C4 trypomastigotes infected in rat L6 cells after 96 hrs by photometric analysis; assay type: functional, organism-based
[4] = Metabolic stability in mouse liver microsomes; assay type: ADME, Microsome
[5] = Metabolic stability in human liver microsomes; assay type: ADME, Microsome
Plasmodium falciparum = assay: Antiplasmodial activity against erythrocytic stage of Plasmodium falciparum after 48 hrs by [3H]-hypoxanthine incorporation assay; assay type: functional, organism-based
[6] = Half life in human liver microsomes; assay type: ADME, Microsome
Trypanosoma cruzi [7] = assay: Trypanosomacidal activity against Trypanosoma cruzi strain Y trypomastigotes assessed as reduction in number of infected cells at 0.078 uM measured for 24 to 96 hrs by Hoechst 33342 staining based fluorescence imaging assay relative to benznidazole; assay type: functional
How it was run: (§2)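 Time-to-kill assay against intracellular T. cruzi, with test article at 0.312 or 0.078 μM. Controls were benznidazole 20 μM, posaconazole 0.04 μM and DMSO. The number of infected host cells was tracked over time after drug addition.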

[8] = Toxicity in BALB/c mouse infected with Trypanosoma cruzi Brazil trypomastigotes expressing firefly luciferase assessed as body weight loss at 50 mg/kg, po via gavage twice daily at 30 mins after administration with 50 mg/kg, ip CYP inhibitor, 1-aminobenzotriazole twice daily; assay type: organism-based; conditions: in vivo, 0.5 h
How it was run: (§3)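 Acutely infected BALB/c mice carried luciferase-expressing T. cruzi Brazil strain. Mice received oral gavage twice daily of 50 mg/kg test article in PBS with 2% methylcellulose and 0.5% Tween 80. Each dose followed ip 1-aminobenzotriazole 50 mg/kg by 30 min.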

Trypanosoma cruzi [9] = assay: Antitrypanosomal activity against Trypanosoma cruzi infected in rat H9C2 cells by DRAQ5 DNA dye based imaging analysis; assay type: functional, organism-based; how it was run: as §1
[10] = Kinetic solubility of compound at pH 2 to 6.5 by nephelometry; assay type: physicochemical; conditions: buffer, read-out: Kinetic_solubility
[11] = Toxicity in BALB/c mouse infected with Trypanosoma cruzi Brazil trypomastigotes expressing firefly luciferase assessed as lethargy at 50 mg/kg, po via gavage twice daily at 30 mins after administration with 50 mg/kg, ip CYP inhibitor, 1-aminobenzotriazole twice daily; assay type: organism-based; conditions: in vivo, 0.5 h; how it was run: as §3
Trypanosoma cruzi [12] = assay: Trypanosomacidal activity against Trypanosoma cruzi strain Y trypomastigotes assessed as reduction in number of infected cells at 0.078 uM measured within first 24 hrs by Hoechst 33342 staining based fluorescence imaging assay; assay type: functional, organism-based; how it was run: as §2
[13] = Selectivity index, ratio of cytotoxicity against rat H9C2 cells to IC50 for antitrypanosomal activity against Trypanosoma cruzi infected in rat H9C2 cells; assay type: toxicity, cell-based; conditions: read-out: Selectivity Index
[14] = test system: Trypanosoma brucei rhodesiense; assay: Antitrypanosomal activity against blood stream form of Trypanosoma brucei rhodesiense STIB900 after 72 hrs by Alamar blue based fluorometric assay; assay type: functional, organism-based
[15] = Selectivity index, ratio of IC50 for human HEK293 cells incubated for 69 hrs by resazurin dye based fluorescence analysis to IC50 for antitrypanosomal activity against Trypanosoma brucei brucei BS427; assay type: toxicity; conditions: read-out: Ratio IC50

With `O=C(NCCn1ccc(-c2ccc(F)c(F)c2)n1)N1CC[C@H](F)C1` as the molecule, how does the Activity (Leishmania donovani) read?
Its Activity is “Active”.

What about the IC50 [1] of the same molecule?
Its IC50 is 9 nM.

What about the Activity (Trypanosoma cruzi [2]) of the same molecule?
Its Activity is “Active”.

What about the Activity (Trypanosoma cruzi [3]) of the same molecule?
Its Activity is “Active”.

And the Stability [4]?
The Stability was “Stable”.

What about the Stability [5] of the same molecule?
Its Stability is “Stable”.

And the Activity (Plasmodium falciparum)?
The Activity was “Active”.

What about the half-life [6] of the same molecule?
Its half-life is 23 min.

What about the “fold change (FC)” value (Trypanosoma cruzi [7]) of the same molecule?
Its value is 36.

What about the Activity [8] of the same molecule?
The Activity was “Toxic”.

And the IC50 (Trypanosoma cruzi [9])?
Its IC50 is 16 nM.

And the solubility kinetic [10]?
The solubility kinetic was > 20 µg/mL.

And the Activity [11]?
Its Activity is “Toxic”.

What about the Activity (Trypanosoma cruzi [12]) of the same molecule?
Its Activity is “Active”.

And the selectivity ratio [13]?
The selectivity ratio was 588 to 3160.

And the Activity [14]?
Its Activity is “Active”.

And the selectivity ratio at 69 h [15]?
The selectivity ratio at 69 h was 8650.
